# Data from ChEMBL document CHEMBL4043302, “Lead Diversification at the Nanomole Scale Using Liver Microsomes and Quantitative Nuclear Magnetic Resonance Spectroscopy: Application to Phosphodiesterase 2 Inhibitors” (J Med Chem, 2018).
# pIC50: −log10 of the molar value.
# Experiments:
# [1] = Intrinsic clearance in human hepatocytes assessed per million cells at 1 uM after 0.5 to 4 hrs by HPLC-HRMS method; type: ADME, cell-based, Hepatocyte; conditions: human hepatocytes, read-out: CLH
# Summary of the method: (§1)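 Compound at 1 µM was dried from d6-DMSO and redissolved in Williams E medium. Pooled human hepatocytes were added at 680000 cells/mL. Samples were quenched in water/CH3CN (2:1) with 2% formic acid and clozapine as internal standard, then analysed by HPLC-HRMS in positive-ion full scan. k came from the slope of ln peak-area ratio versus time; CLint = k / cell concentration. Non-specific binding was not measured.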
# Liver [2] = assay: Drug metabolism in mouse liver microsomes assessed as 7-(5-(4-Chlorophenyl)-1,3-dimethyl-1H-pyrazol-4-yl)-5-(hydroxymethyl)-2-methylimidazo[5,1-f ][1,2,4]triazin-4(3H)-one formation at 20 uM after 1.5 hrs by UHPLC-UV-HRMS method; type: ADME, microsome
# Summary of the method: (§2)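 Preparative incubation: substrate 20 µM with liver microsomes (2 mg/mL) of the listed species in 0.1 M potassium phosphate, pH 7.5, with MgCl2 3.3 mM and NADPH 1.3 mM. Run at 37°C in a shaking water bath and stopped with an equal volume of CH3CN. Products were fractionated by HPLC and quantified by qNMR in d6-DMSO.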
# Liver [3] = assay: Drug metabolism in mouse liver microsomes assessed as 7-(5-(4-Chlorophenyl)-3-(hydroxymethyl)-1-methyl-1H-pyrazol-4-yl)-2,5-dimethylimidazo[5,1-f ][1,2,4]triazin-4(3H)-one formation at 20 uM after 1.5 hrs by UHPLC-UV-HRMS method; type: ADME, microsome; summary of the method: as §2
# [4] = Apparent permeability across RRCK cells after 1.5 hrs; type: ADME, cell-based, Canis lupus familiaris, MDCKII-LE; conditions: dog, MDCK
# Liver [5] = assay: Drug metabolism in human liver microsomes assessed as 5-(5-((2-Hydroxycyclopentyl)methyl)-4,5,6,7-tetrahydropyrazolo-[1,5-a]pyrazin-3-yl)-7-methylimidazo[5,1-f][1,2,4]triazin-4(3H)-one diastereomer 1 formation at 20 uM after 1.5 hrs by UHPLC-UV-HRMS method; type: ADME, microsome; summary of the method: as §2
# Liver [6] = assay: Drug metabolism in human liver microsomes assessed as 5-(5-((2-Hydroxycyclopentyl)methyl)-4,5,6,7-tetrahydropyrazolo-[1,5-a]pyrazin-3-yl)-7-methylimidazo[5,1-f][1,2,4]triazin-4(3H)-one diastereomer 2 formation at 20 uM after 1.5 hrs by UHPLC-UV-HRMS method; type: ADME, microsome; summary of the method: as §2
# [7] = Drug metabolism in cynomolgus monkey liver microsomes assessed as 5-(Difluoromethyl)-7-(3-(hydroxymethyl)-1-methyl-5-(4-(trifluoromethyl)phenyl)-1H-pyrazol-4-yl)-2-methylimidazo[5,1-f ]-[1,2,4]triazin-4(3H)-one formation at 20 uM after 1.5 hrs by UHPLC-UV-HRMS method; type: ADME, Macaca fascicularis, microsome; summary of the method: as §2
# [8] = Drug metabolism in cynomolgus monkey liver microsomes assessed as 5-(Difluoromethyl)-2-methyl-7-(3-methyl-5-(4-(trifluoromethyl)-phenyl)-1H-pyrazol-4-yl)imidazo[5,1-f ][1,2,4]triazin-4(3H)-one at 20 uM after 1.5 hrs by UHPLC-UV-HRMS method; type: ADME, Macaca fascicularis, microsome; summary of the method: as §2
# [9] = Metabolic stability in human hepatocytes at 1 uM after 0.5 to 4 hrs by HPLC-HRMS method; type: ADME, cell-based, Hepatocyte; summary of the method: as §1
# [10] = Drug metabolism in hamster liver microsomes assessed as 7-(5-(6-Hydroxypyridin-3-yl)-3-methyl-1H-pyrazol-4-yl)-2,5-dimethylimidazo[5,1-f ][1,2,4]triazin-4(3H)-one formation at 20 uM after 1.5 hrs by UHPLC-UV-HRMS method; type: ADME, microsome; conditions: cricetinae; summary of the method: as §2
# [11] = Drug metabolism in hamster liver microsomes assessed as 5-(Hydroxymethyl)-7-(5-(6-methoxypyridin-3-yl)-3-methyl-1Hpyrazol-4-yl)-2-methylimidazo[5,1-f ][1,2,4]triazin-4(3H)-one formation at 20 uM after 1.5 hrs by UHPLC-UV-HRMS method; type: ADME, microsome; conditions: cricetinae; summary of the method: as §2
# [12] = Drug metabolism in hamster liver microsomes assessed as 7-(5-(6-Methoxypyridin-3-yl)-3-methyl-1H-pyrazol-4-yl)-2,5-dimethylimidazo[5,1-f ][1,2,4]triazin-4(3H)-one formation at 20 uM after 1.5 hrs by UHPLC-UV-HRMS method; type: ADME, microsome; conditions: cricetinae; summary of the method: as §2
# [13] = Drug metabolism in hamster liver microsomes assessed as 5-(Hydroxymethyl)-7-(5-(6-methoxypyridin-3-yl)-1,3-dimethyl-1H-pyrazol-4-yl)-2-methylimidazo[5,1-f ][1,2,4]triazin-4(3H)-one formation at 20 uM after 1.5 hrs by UHPLC-UV-HRMS method; type: ADME, microsome; conditions: cricetinae; summary of the method: as §2
# [14] = Drug metabolism in rabbit liver microsomes assessed as 5-(Hydroxymethyl)-7-(5-(3-(hydroxymethyl)-4-(trifluoromethyl)phenyl)-1,3-dimethyl-1H-pyrazol-4-yl)-2-methylimidazo[5,1-f ][1,2,4]triazin-4(3H)-one formation at 20 uM after 1 hr by UHPLC-UV-HRMS method; type: ADME, Oryctolagus cuniculus, microsome; summary of the method: as §2
# [15] = Drug metabolism in rabbit liver microsomes assessed as 7-(3-(Hydroxymethyl)-5-(3-(hydroxymethyl)-4-(trifluoromethyl)-phenyl)-1-methyl-1H-pyrazol-4-yl)-2,5-dimethylimidazo[5,1-f ]-[1,2,4]triazin-4(3H)-one formation at 20 uM after 1 hr by UHPLC-UV-HRMS method; type: ADME, Oryctolagus cuniculus, microsome; summary of the method: as §2
# [16] = Drug metabolism in rabbit liver microsomes assessed as 7-(5-(3-(Hydroxymethyl)-4-(trifluoromethyl)phenyl)-1,3-dimethyl-1H-pyrazol-4-yl)-2,5-dimethylimidazo[5,1-f ][1,2,4]triazin-4(3H)-one formation at 20 uM after 1 hr by UHPLC-UV-HRMS method; type: ADME, Oryctolagus cuniculus, microsome; summary of the method: as §2
# [17] = Drug metabolism in rabbit liver microsomes assessed as 5-(Hydroxymethyl)-7-(3-(hydroxymethyl)-1-methyl-5-(3-methyl-4-(trifluoromethyl)phenyl)-1H-pyrazol-4-yl)-2-methylimidazo[5,1-f ][1,2,4]triazin-4(3H)-one formation at 20 uM after 1 hr by UHPLC-UV-HRMS method; type: ADME, Oryctolagus cuniculus, microsome; summary of the method: as §2
# [18] = Drug metabolism in rabbit liver microsomes assessed as 7-(1,3-Dimethyl-5-(3-methyl-4-(trifluoromethyl)phenyl)-1H-pyrazol-4-yl)-5-(hydroxymethyl)-2-methylimidazo[5,1-f ][1,2,4]triazin-4(3H)-one formation at 20 uM after 1 hr by UHPLC-UV-HRMS method; type: ADME, Oryctolagus cuniculus, microsome; summary of the method: as §2
# [19] = Drug metabolism in rabbit liver microsomes assessed as 4-(2,5-Dimethyl-4-oxo-3,4-dihydroimidazo[5,1-f ][1,2,4]triazin-7-yl)-1-methyl-5-(3-methyl-4-(trifluoromethyl)phenyl)-1H-pyrazole-3-carboxylic acid formation at 20 uM after 1 hr by UHPLC-UV-HRMS method; type: ADME, Oryctolagus cuniculus, microsome; summary of the method: as §2
# [20] = Drug metabolism in cynomolgus monkey liver microsomes assessed as 5-(Hydroxymethyl)-7-(3-(hydroxymethyl)-1-methyl-5-(5-(trifluoromethyl)pyridin-2-yl)-1H-pyrazol-4-yl)-2-methylimidazo-[5,1-f ][1,2,4]triazin-4(3H)-one formation at 20 uM after 1.2 hrs by UHPLC-UV-HRMS method; type: ADME, Macaca fascicularis, microsome; summary of the method: as §2
# [21] = Drug metabolism in cynomolgus monkey liver microsomes assessed as 7-(1,3-Dimethyl-5-(5-(trifluoromethyl)pyridin-2-yl)-1H-pyrazol-4-yl)-5-(hydroxymethyl)-2-methylimidazo[5,1-f ][1,2,4]triazin-4(3H)-one formation at 20 uM after 1.2 hrs by UHPLC-UV-HRMS method; type: ADME, Macaca fascicularis, microsome; summary of the method: as §2
# [22] = Drug metabolism in cynomolgus monkey liver microsomes assessed as 7-(3-(Hydroxymethyl)-1-methyl-5-(5-(trifluoromethyl)pyridin-2-yl)-1H-pyrazol-4-yl)-2,5-dimethylimidazo[5,1-f ][1,2,4]triazin-4(3H)-one formation at 20 uM after 1.2 hrs by UHPLC-UV-HRMS method; type: ADME, Macaca fascicularis, microsome; summary of the method: as §2
# [23] = Drug metabolism in cynomolgus monkey liver microsomes assessed as 4-(2,5-Dimethyl-4-oxo-3,4-dihydroimidazo[5,1-f ][1,2,4]triazin-7-yl)-1-methyl-5-(5-(trifluoromethyl)pyridin-2-yl)-1H-pyrazole-3-carbaldehyde formation at 20 uM after 1.2 hrs by UHPLC-UV-HRMS method; type: ADME, Macaca fascicularis, microsome; summary of the method: as §2
# [24] = Drug metabolism in hamster liver microsomes assessed as 5-(Hydroxymethyl)-2-methyl-7-(3-methyl-5-(4-(trifluoromethyl)-phenyl)-1H-pyrazol-4-yl)imidazo[5,1-f ][1,2,4]triazin-4(3H)-one formation at 20 uM after 1 hr by UHPLC-UV-HRMS method; type: ADME, microsome; conditions: cricetinae; summary of the method: as §2
# [25] = Drug metabolism in hamster liver microsomes assessed as 7-(3-(Hydroxymethyl)-5-(4-(trifluoromethyl)phenyl)-1H-pyrazol-4-yl)-5-(methoxymethyl)-2-methylimidazo[5,1-f ][1,2,4]triazin-4(3H)-one formation at 20 uM after 1 hr by UHPLC-UV-HRMS method; type: ADME, microsome; conditions: cricetinae; summary of the method: as §2
# [26] = Drug metabolism in hamster liver microsomes assessed as 5-(Methoxymethyl)-2-methyl-7-(3-methyl-5-(4-(trifluoromethyl)-phenyl)-1H-pyrazol-4-yl)imidazo[5,1-f ][1,2,4]triazin-4(3H)-one formation at 20 uM after 1 hr by UHPLC-UV-HRMS method; type: ADME, microsome; conditions: cricetinae; summary of the method: as §2
# [27] = Drug metabolism in hamster liver microsomes assessed as 7-(1,3-Dimethyl-5-(4-(trifluoromethyl)phenyl)-1H-pyrazol-4-yl)-5-(methoxymethyl)-2-methyl-4-oxo-3,4-dihydroimidazo[5,1-f ][1,2,4]-triazine 1-oxide formation at 20 uM after 1 hr by UHPLC-UV-HRMS method; type: ADME, microsome; conditions: cricetinae; summary of the method: as §2
# [28] = target: cGMP-dependent 3',5'-cyclic phosphodiesterase (Homo sapiens, UniProt O00408); assay: Inhibition of human PDE2A1 using 3',5'-[3H]cGMP as substrate after 30 mins by scintillation proximity assay
# cGMP-dependent 3',5'-cyclic phosphodiesterase, sequence (O00408 whole entry): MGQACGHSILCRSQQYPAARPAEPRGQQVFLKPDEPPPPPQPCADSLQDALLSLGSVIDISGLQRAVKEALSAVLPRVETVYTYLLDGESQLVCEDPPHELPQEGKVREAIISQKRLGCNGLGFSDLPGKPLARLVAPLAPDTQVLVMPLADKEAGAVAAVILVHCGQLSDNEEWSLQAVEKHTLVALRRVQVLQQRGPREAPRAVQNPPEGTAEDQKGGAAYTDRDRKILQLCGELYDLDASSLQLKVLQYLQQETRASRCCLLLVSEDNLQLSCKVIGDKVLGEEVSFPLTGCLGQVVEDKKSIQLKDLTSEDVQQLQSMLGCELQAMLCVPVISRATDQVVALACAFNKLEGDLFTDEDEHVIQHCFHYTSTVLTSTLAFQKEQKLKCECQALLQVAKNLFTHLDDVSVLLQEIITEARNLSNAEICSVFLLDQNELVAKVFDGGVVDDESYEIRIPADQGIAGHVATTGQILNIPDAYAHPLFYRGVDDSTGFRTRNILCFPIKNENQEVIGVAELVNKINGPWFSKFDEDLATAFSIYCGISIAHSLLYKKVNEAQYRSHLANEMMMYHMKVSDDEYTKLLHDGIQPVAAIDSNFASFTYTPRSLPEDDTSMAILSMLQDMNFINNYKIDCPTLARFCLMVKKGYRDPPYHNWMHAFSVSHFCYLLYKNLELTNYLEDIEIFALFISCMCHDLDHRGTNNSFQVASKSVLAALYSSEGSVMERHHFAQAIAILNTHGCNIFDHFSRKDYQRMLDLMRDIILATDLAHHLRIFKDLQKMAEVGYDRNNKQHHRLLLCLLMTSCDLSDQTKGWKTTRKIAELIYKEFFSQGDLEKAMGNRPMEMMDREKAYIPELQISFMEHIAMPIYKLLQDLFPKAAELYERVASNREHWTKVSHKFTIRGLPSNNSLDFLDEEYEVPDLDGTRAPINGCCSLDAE
# Liver [29] = assay: Drug level in human liver microsomes treated with 5-(5-(Cyclopentylmethyl)-4,5,6,7-tetrahydropyrazolo[1,5-a]-pyrazin-3-yl)-7-methylimidazo[5,1-f ][1,2,4]triazin-4(3H)-one at 20 uM after 1.5 hrs by UHPLC-UV-HRMS method; type: ADME, microsome; summary of the method: as §2
smiles,measurement,setting,value
Cc1nn2c(-c3c(C)nn(C)c3-c3ccc(Cl)cc3)nc(C)c2c(=O)[nH]1,hepatocyte CLint at 1 µM,[1],32 µL/min/1e6 cells
same,Drug metabolism,Liver [2],Metabolite_Detected
same,Drug metabolism,Liver [3],Metabolite_Detected
Cc1nc(-c2cnn3c2CN(CC2CCCC2)CC3)c2c(=O)[nH]cnn12,hepatocyte CLint at 1 µM,[1],16 µL/min/1e6 cells
same,Papp at 1.5 h,[4],24 ×10⁻⁶ cm/s
same,Drug metabolism,Liver [5],Metabolite_Detected
same,Drug metabolism,Liver [6],Metabolite_Detected
Cc1nn2c(-c3c(C)nn(C)c3-c3ccc(C(F)(F)F)cc3)nc(C(F)F)c2c(=O)[nH]1,hepatocyte CLint at 1 µM,[1],5.3 µL/min/1e6 cells
same,Papp at 1.5 h,[4],23 ×10⁻⁶ cm/s
same,Drug metabolism,[7],Metabolite_Detected
same,Drug metabolism,[8],Metabolite_Detected
COc1ccc(-c2c(-c3nc(C)c4c(=O)[nH]c(C)nn34)c(C)nn2C)cn1,Stability,[9],Stable
same,Drug metabolism,[10],Metabolite_Detected
same,Drug metabolism,[11],Metabolite_Detected
same,Drug metabolism,[12],Metabolite_Detected
same,Drug metabolism,[13],Metabolite_Detected
Cc1nn2c(-c3c(C)nn(C)c3-c3ccc(C(F)(F)F)c(C)c3)nc(C)c2c(=O)[nH]1,Drug metabolism,[14],Metabolite_Detected
same,Drug metabolism,[15],Metabolite_Detected
same,Drug metabolism,[16],Metabolite_Detected
same,Drug metabolism,[17],Metabolite_Detected
same,Drug metabolism,[18],Metabolite_Detected
same,Drug metabolism,[19],Metabolite_Detected
same,hepatocyte CLint at 1 µM,[1],19 µL/min/1e6 cells
same,Papp at 1.5 h,[4],28 ×10⁻⁶ cm/s
Cc1nn2c(-c3c(C)nn(C)c3-c3ccc(C(F)(F)F)cn3)nc(C)c2c(=O)[nH]1,Papp at 1.5 h,[4],16 ×10⁻⁶ cm/s
same,Stability,[9],Stable
same,Drug metabolism,[20],Metabolite_Detected
same,Drug metabolism,[21],Metabolite_Detected
same,Drug metabolism,[22],Metabolite_Detected
same,Drug metabolism,[23],Metabolite_Detected
COCc1nc(-c2c(C)nn(C)c2-c2ccc(C(F)(F)F)cc2)n2nc(C)[nH]c(=O)c12,hepatocyte CLint at 1 µM,[1],4.7 µL/min/1e6 cells
same,Papp at 1.5 h,[4],13 ×10⁻⁶ cm/s
same,Drug metabolism,[24],Metabolite_Detected
same,Drug metabolism,[25],Metabolite_Detected
same,Drug metabolism,[26],Metabolite_Detected
same,Drug metabolism,[27],Metabolite_Detected
"Cc1nc(-c2cnn3c2CN(CC2CCCC2O)CC3)c2c(=O)[nH]cnn12 (single isomer, unassigned; diastereomer 1)",pIC50,[28],< 5.70
same,hepatocyte CLint at 1 µM,[1],5.4 µL/min/1e6 cells
same,Papp at 1.5 h,[4],1.8 ×10⁻⁶ cm/s
same,Drug metabolism,Liver [29],Metabolite_Detected
